According to ChEMBL document CHEMBL1123580, “Synthesis and biological properties of side-chain-modified bleomycins” (1987):

How the values were obtained:
[1] = test system: B16; assay: Effect on the survival of mouse B16 melanoma cells was determined at a dose of 100 ug/mL in vitro; assay type: functional; settings: read-out: Survival
Outline: (§1)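 B16 mouse melanoma cells from log-phase cultures seeded at 5 × 10^4 cells/mL in Dulbecco's modified Eagle medium with 10% newborn calf serum; after 24 h, exposed to agent (10 or 100 µg/mL) for 21 h, washed twice, fresh medium. Cells trypsinized and counted 48 h after start of incubation; viability by Trypan blue exclusion. Survival = T/C × 100 versus untreated control; mean of three samples.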

[2] = test system: B16; assay: Effect on the survival of mouse B16 melanoma cells was determined at a dose of 10 ug/mL in vitro; assay type: functional; settings: read-out: Survival; outline: as §1

**Q.** With `Cc1c(N)nc(C(CC(N)=O)NCC(N)C(N)=O)nc1C(=O)NC(C(=O)NC(C)C(O)C(C)C(=O)NC(C(=O)NCCc1nc(-c2nc(C(=O)NCCC[S+](C)CC(=O)Nc3ccc([N+](=O)[O-])cc3)cs2)cs1)C(C)O)C(O[C@@H]1O[C@@H](CO)[C@@H](O)[C@@H](O)[C@@H]1O[C@H]1O[C@H](CO)[C@@H](O)[C@@H](OC(N)=O)[C@@H]1O)c1c[nH]cn1` (some centres not stated) as the compound, how does the viability at 100 µg/mL [1] read?
**A.** 30%

**Q.** And the viability at 10 µg/mL [2]?
**A.** 46%

**Q.** For `Cc1c(N)nc(C(CC(N)=O)NCC(N)C(N)=O)nc1C(=O)NC(C(=O)NC(C)C(O)C(C)C(=O)NC(C(=O)NCCc1nc(-c2nc(C(=O)NCCC[S+](C)CC(=O)N3CCCC3)cs2)cs1)C(C)O)C(O[C@@H]1O[C@@H](CO)[C@@H](O)[C@@H](O)[C@@H]1O[C@H]1O[C@H](CO)[C@@H](O)[C@@H](OC(N)=O)[C@@H]1O)c1c[nH]cn1` (some centres not stated), which viability at 100 µg/mL [1] is on record?
**A.** 29%

**Q.** And the viability at 10 µg/mL [2]?
**A.** 35%

**Q.** What does the source list for `Cc1c(N)nc(C(CC(N)=O)NCC(N)C(N)=O)nc1C(=O)NC(C(=O)NC(C)C(O)C(C)C(=O)NC(C(=O)NCCc1nc(-c2nc(C(=O)NCCC[S+](C)CC(=O)N3CCOCC3)cs2)cs1)C(C)O)C(O[C@@H]1O[C@@H](CO)[C@@H](O)[C@@H](O)[C@@H]1O[C@H]1O[C@H](CO)[C@@H](O)[C@@H](OC(N)=O)[C@@H]1O)c1c[nH]cn1` (some centres not stated)?
**A.** viability at 100 µg/mL [1]: 28%; viability at 10 µg/mL [2]: 51%

**Q.** With `Cc1c(N)nc(C(CC(N)=O)NCC(N)C(N)=O)nc1C(=O)NC(C(=O)NC(C)C(O)C(C)C(=O)NC(C(=O)NCCc1nc(-c2nc(C(=O)NCCC[S+](C)CC(=O)Nc3ccc4ccccc4c3)cs2)cs1)C(C)O)C(O[C@@H]1O[C@@H](CO)[C@@H](O)[C@@H](O)[C@@H]1O[C@H]1O[C@H](CO)[C@@H](O)[C@@H](OC(N)=O)[C@@H]1O)c1c[nH]cn1` (some centres not stated) as the compound, how does the viability at 100 µg/mL [1] read?
**A.** 32%

**Q.** What about the viability at 10 µg/mL [2] of the same compound?
**A.** 48%

**Q.** What does the source list for `Cc1c(N)nc(C(CC(N)=O)NCC(N)C(N)=O)nc1C(=O)NC(C(=O)NC(C)C(O)C(C)C(=O)NC(C(=O)NCCc1nc(-c2nc(C(=O)NCCC[S+](C)CC(N)=O)cs2)cs1)C(C)O)C(O[C@@H]1O[C@H](CO)[C@H](O)[C@@H](O)[C@@H]1O[C@H]1O[C@@H](CO)[C@@H](O)[C@H](OC(N)=O)[C@H]1O)c1c[nH]cn1` (some centres not stated)?
**A.** viability at 100 µg/mL [1]: 21%; viability at 10 µg/mL [2]: 38%

**Q.** `Cc1c(N)nc(C(CC(N)=O)NCC(N)C(N)=O)nc1C(=O)NC(C(=O)NC(C)C(O)C(C)C(=O)NC(C(=O)NCCc1nc(-c2nc(C(=O)NCCC[S+](C)CC(=O)Nc3ccccc3)cs2)cs1)C(C)O)C(O[C@@H]1O[C@@H](CO)[C@@H](O)[C@@H](O)[C@@H]1O[C@H]1O[C@H](CO)[C@@H](O)[C@@H](OC(N)=O)[C@@H]1O)c1c[nH]cn1` (some centres not stated) was tested. Which viability at 100 µg/mL [1] did it give?
**A.** 27%

**Q.** And the viability at 10 µg/mL [2]?
**A.** 45%

**Q.** What does the source list for `COc1ccc(NC(=O)C[S+](C)CCCNC(=O)c2csc(-c3csc(CCNC(=O)C(NC(=O)C(C)C(O)C(C)NC(=O)C(NC(=O)c4nc(C(CC(N)=O)NCC(N)C(N)=O)nc(N)c4C)C(O[C@@H]4O[C@@H](CO)[C@@H](O)[C@@H](O)[C@@H]4O[C@H]4O[C@H](CO)[C@@H](O)[C@@H](OC(N)=O)[C@@H]4O)c4c[nH]cn4)C(C)O)n3)n2)cc1` (some centres not stated)?
**A.** viability at 100 µg/mL [1]: 28%; viability at 10 µg/mL [2]: 40%

**Q.** Which viability at 100 µg/mL [1] does the source give for `CCOC(=O)C[S+](C)CCCNC(=O)c1csc(-c2csc(CCNC(=O)C(NC(=O)C(C)C(O)C(C)NC(=O)C(NC(=O)c3nc(C(CC(N)=O)NCC(N)C(N)=O)nc(N)c3C)C(O[C@@H]3O[C@@H](CO)[C@@H](O)[C@@H](O)[C@@H]3O[C@H]3O[C@H](CO)[C@@H](O)[C@@H](OC(N)=O)[C@@H]3O)c3c[nH]cn3)C(C)O)n2)n1` (some centres not stated) here?
**A.** 27%

**Q.** And the viability at 10 µg/mL [2]?
**A.** 43%

**Q.** With `Cc1c(N)nc(C(CC(N)=O)NCC(N)C(N)=O)nc1C(=O)NC(C(=O)NC(C)C(O)C(C)C(=O)NC(C(=O)NCCc1nc(-c2nc(C(=O)NCCC[S+](C)CC(=O)NC3CC3)cs2)cs1)C(C)O)C(O[C@@H]1O[C@@H](CO)[C@@H](O)[C@@H](O)[C@@H]1O[C@H]1O[C@H](CO)[C@@H](O)[C@@H](OC(N)=O)[C@@H]1O)c1c[nH]cn1` (some centres not stated) as the compound, how does the viability at 100 µg/mL [1] read?
**A.** 28%

**Q.** What about the viability at 10 µg/mL [2] of the same compound?
**A.** 38%

**Q.** With `Cc1c(N)nc(C(CC(N)=O)NCC(N)C(N)=O)nc1C(=O)NC(C(=O)NC(C)C(O)C(C)C(=O)NC(C(=O)NCCc1nc(-c2nc(C(=O)NCCC[S+](C)CC(=O)NC(C)C)cs2)cs1)C(C)O)C(O[C@@H]1O[C@H](CO)[C@@H](O)[C@@H](O)C1OC1O[C@@H](CO)C(O)[C@@H](OC(N)=O)[C@@H]1O)c1c[nH]cn1` (some centres not stated) as the compound, how does the viability at 100 µg/mL [1] read?
**A.** 23%

**Q.** And the viability at 10 µg/mL [2]?
**A.** 41%

**Q.** Which results are given for `Cc1c(N)nc([C@H](CC(N)=O)NC[C@H](N)C(N)=O)nc1C(=O)N[C@H](C(=O)N[C@H](C)[C@@H](O)[C@H](C)C(=O)N[C@H](C(=O)NCCc1nc(-c2nc(C(=O)NCCC[S+](C)C)cs2)cs1)[C@@H](C)O)[C@@H](O[C@@H]1O[C@@H](CO)[C@@H](O)[C@H](O)[C@@H]1O[C@H]1O[C@H](CO)[C@@H](O)[C@H](OC(N)=O)[C@@H]1O)c1c[nH]cn1` [BLEOMYCIN A2]?
**A.** viability at 100 µg/mL [1]: 28%; viability at 10 µg/mL [2]: 39%
